Measurements: ChEMBL document CHEMBL3407362, “Design and synthesis of potent and multifunctional aldose reductase inhibitors based on quinoxalinones” (J Med Chem, 2015)
Active and inactive are the calls of the source. No cut-off for these calls is given here.

How the values were obtained:
[1] = target: Aldo-keto reductase family 1 member B1 (Rattus norvegicus, UniProt P07943); assay: Inhibition of Wistar rat lenses ALR2 using D,L-glyceraldehyde as substrate preincubated for 10 mins before substrate addition measured after 4 mins by spectrophotometry
Rattus norvegicus = species: Rattus norvegicus; assay: Selectivity ratio for Wistar rat lenses ALR2 over Wistar rat kidney ALR1; assay type: tissue-based; details: Lens of camera-type eye
[2] = Antioxidant activity assessed as DPPH scavenging activity at 100 uM after 30 mins by UV spectrophotometry; assay type: physicochemical; details: 0.5 h
[3] = Antioxidant activity assessed as DPPH scavenging activity at 10 uM after 30 mins by UV spectrophotometry; assay type: physicochemical; details: 0.5 h
[4] = Antioxidant activity assessed as DPPH scavenging activity at 50 uM after 30 mins by UV spectrophotometry; assay type: physicochemical; details: 0.5 h
Brain = assay: Antioxidant activity in rat brain assessed as inhibition of lipid peroxidation by TBARS assay; assay type: functional, tissue-based
How it was run: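 Fresh rat brain homogenized in ice-cold saline, centrifuged; lipoperoxidation driven by Fe(III)/ascorbic acid, compounds at 100 μM; malondialdehyde measured as TBARS (trichloroacetic acid, then thiobarbituric acid, red color at 532 nm); protein by Coomassie method.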

[5] = Antioxidant activity assessed as DPPH scavenging activity after 30 mins by UV spectrophotometry; assay type: physicochemical

| SMILES | IC50 [1] [nM] | Selectivity ratio (Rattus norvegicus) | further results |
| --- | --- | --- | --- |
| O=C(O)Cn1c(=O)c(-c2ccc(F)cc2)nc2ccc(-c3ccc(F)cc3)cc21 | 2130 | – | – |
| O=C(O)Cn1c(=O)c(-c2ccc(O)cc2O)nc2ccc(Cc3ccc(F)cc3)cc21 | 3340 | – | – |
| O=C(O)Cn1c(=O)c(Sc2ccc(Br)cc2)nc2ccc(Br)cc21 | 467 | 3.7 | – |
| O=C(O)Cn1c(=O)c(-c2ccc(F)cc2)nc2ccc(Cl)cc21 | 1520 | – | – |
| O=C(O)Cn1c(=O)c(-c2ccc(F)cc2)nc2ccc(F)cc21 | 874 | – | – |
| O=C(O)Cn1c(=O)c(Sc2ccc(Cl)cc2)nc2ccccc21 | 273 | 1.9 | – |
| O=C(O)Cn1c(=O)c(-c2ccc(O)cc2)nc2ccccc21 | 2590 | – | – |
| O=C(O)Cn1c(=O)c(-c2c[nH]c3ccccc23)nc2ccc(Br)cc21 | 368 | – | – |
| O=C(O)Cn1c(=O)c(-c2ccc(F)cc2)nc2ccccc21 | 3380 | – | – |
| O=C(O)Cn1c(=O)c(Cc2ccccc2)nc2ccccc21 | 1110 | – | – |
| O=C(O)Cn1c(=O)c(-c2ccc(O)cc2O)nc2cc(Cl)ccc21 | 95 | – | – |
| O=C(O)Cn1c(=O)c(-c2ccc(O)cc2O)nc2cc(F)ccc21 | 63 | – | – |
| O=C(O)Cn1c(=O)c(Sc2ccc(Br)cc2)nc2cc(Br)ccc21 | 319 | 10.2 | – |
| COc1ccc(/C=C/c2nc3ccccc3n(CC(=O)O)c2=O)cc1 | 4180 | – | – |
| O=C(O)Cn1c(=O)c(CCc2ccc(O)cc2)nc2ccc(F)cc21 | 652 | – | Activity [2]: 14.7% |
| O=C(O)Cn1c(=O)c(Sc2ccc(Br)cc2)nc2ccc(Cl)cc21 | 326 | 6.1 | – |
| O=C(O)Cn1c(=O)c(Sc2ccc(Cl)cc2)nc2ccc(Br)cc21 | 395 | 8.3 | – |
| O=C(O)Cn1c(=O)c(Oc2ccccc2)nc2ccccc21 | 468 | 12.5 | – |
| COc1cc(/C=C/c2nc3ccccc3n(CC(=O)O)c2=O)ccc1O | 419 | – | Activity [3]: 39.6%; Activity [4]: 68.8%; inhibition (Brain): Active; Activity [2]: 95.4%; IC50 [5]: 24100 nM |
| O=C(O)Cn1c(=O)c(Sc2ccc(Br)cc2)nc2ccc(F)cc21 | 191 | 1.9 | – |
| O=C(O)Cn1c(=O)c(-c2ccc(O)cc2O)nc2ccc(F)cc21 | 32 | – | – |
| O=C(O)Cn1c(=O)c(-c2c[nH]c3ccccc23)nc2ccccc21 | 639 | – | – |
| O=C(O)Cn1c(=O)c(/C=C/c2ccc(O)cc2)nc2ccc(F)cc21 | 153 | – | inhibition (Brain): Active; Activity [2]: 67.2% |
| O=C(O)Cn1c(=O)c(/C=C/c2ccc(O)cc2)nc2ccccc21 | 182 | – | inhibition (Brain): Active; Activity [2]: 71.8%; IC50 [5]: 51500 nM |

More lines, in order of falling IC50 [1], values ahead:

| IC50 [1] [nM] | SMILES | Selectivity ratio (Rattus norvegicus) | further results |
| --- | --- | --- | --- |
| 5980 | O=C(O)Cn1c(=O)c(-c2ccccc2)nc2ccccc21 | – | – |
| 798 | O=C(O)Cn1c(=O)c(CCc2ccc(O)cc2)nc2ccccc21 | – | Activity [2]: 16.2% |
| 421 | O=C(O)Cn1c(=O)c(Sc2ccccc2)nc2ccccc21 | 2.7 | – |
| 397 | O=C(O)Cn1c(=O)c(-c2ccc(O)cc2O)nc2ccccc21 | – | – |
| 296 | O=C(O)Cn1c(=O)c(Sc2ccc(Br)cc2)nc2ccccc21 | 6.9 | – |
| 238 | O=C(O)Cn1c(=O)c(-c2cc3ccccc3s2)nc2ccc(Cl)cc21 | – | – |
| 158 | O=C(O)Cn1c(=O)c(Sc2ccc(Cl)cc2)nc2ccc(Cl)cc21 | 5.1 | – |
| 139 | O=C(O)Cn1c(=O)c(-c2ccc(O)cc2O)nc2cc(Br)ccc21 | – | – |
| 91 | O=C(O)Cn1c(=O)c(-c2ccc(O)cc2O)nc2ccc(Br)cc21 | – | – |
| 69 | O=C(O)Cn1c(=O)c(-c2ccc(O)cc2O)nc2ccc(Cl)cc21 | – | – |
| 56 | O=C(O)Cn1c(=O)c(Sc2ccc(Cl)cc2)nc2ccc(F)cc21 | 3.1 | – |
